Measurements taken from ChEMBL document CHEMBL4052595, “Application of Residual Dipolar Couplings and Selective Quantitative NOE to Establish the Structures of Tetranortriterpenoids from Xylocarpus rumphii” (J Nat Prod, 2017).
Activity calls are given as the source filed them.

Legend:
Type in all cases: functional, cell-based
MDA-MB-435 = assay: Growth inhibition of human MDA-MB-435 cells at 10^-5 M incubated for 48 hrs by sulforhodamine B assay
How it was run: (§1)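 Run in the NCI59 one-dose cell-line screen, with each compound tested at a single concentration of 1 × 10−5 M.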

SF-539 = assay: Growth inhibition of human SF539 cells at 10^-5 M incubated for 48 hrs by sulforhodamine B assay; how it was run: as §1
UO-31 = assay: Growth inhibition of human UO31 cells at 10^-5 M incubated for 48 hrs by sulforhodamine B assay
How it was run: (§2)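 Tested at a single concentration of 1 × 10−5 M as part of the NCI59 cell-line one-dose screen.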

NCI-H226 = assay: Growth inhibition of human NCI-H226 cells at 10^-5 M incubated for 48 hrs by sulforhodamine B assay; how it was run: as §1
SK-MEL-5 = assay: Growth inhibition of human SK-MEL-5 cells at 10^-5 M incubated for 48 hrs by sulforhodamine B assay; how it was run: as §1
A498 = assay: Growth inhibition of human A498 cells at 10^-5 M incubated for 48 hrs by sulforhodamine B assay; how it was run: as §1
SF-268 = assay: Growth inhibition of human SF268 cells at 10^-5 M incubated for 48 hrs by sulforhodamine B assay; how it was run: as §1
T47D = assay: Growth inhibition of human T47D cells at 10^-5 M incubated for 48 hrs by sulforhodamine B assay; how it was run: as §2
NCI-H460 = assay: Growth inhibition of human NCI-H460 cells at 10^-5 M incubated for 48 hrs by sulforhodamine B assay; how it was run: as §1
Hs-578T = assay: Growth inhibition of human Hs 578T cells at 10^-5 M incubated for 48 hrs by sulforhodamine B assay; how it was run: as §1
HT-29 = assay: Growth inhibition of human HT-29 cells at 10^-5 M incubated for 48 hrs by sulforhodamine B assay; how it was run: as §1
HCT-15 = assay: Growth inhibition of human HCT15 cells at 10^-5 M incubated for 48 hrs by sulforhodamine B assay; how it was run: as §1
CAKI-1 = assay: Growth inhibition of human Caki1 cells at 10^-5 M incubated for 48 hrs by sulforhodamine B assay; how it was run: as §1
MCF7 = assay: Growth inhibition of human MCF7 cells at 10^-5 M incubated for 48 hrs by sulforhodamine B assay; how it was run: as §1
SR = assay: Growth inhibition of human SR cells at 10^-5 M incubated for 48 hrs by sulforhodamine B assay; how it was run: as §1
HL-60(TB) = assay: Growth inhibition of human HL-60(TB) cells at 10^-5 M incubated for 48 hrs by sulforhodamine B assay
How it was run: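 Run in the NCI59 cell-line one-dose screen, with each compound tested at a single concentration of 1 × 10−5 M.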

MOLT-4 = assay: Growth inhibition of human MOLT4 cells at 10^-5 M incubated for 48 hrs by sulforhodamine B assay; how it was run: as §1
MDA-MB-231 = assay: Growth inhibition of human MDA-MB-231 cells at 10^-5 M incubated for 48 hrs by sulforhodamine B assay; how it was run: as §1
U-251 = assay: Growth inhibition of human U251 cells at 10^-5 M incubated for 48 hrs by sulforhodamine B assay; how it was run: as §2
SNB-75 = assay: Growth inhibition of human SNB75 cells at 10^-5 M incubated for 48 hrs by sulforhodamine B assay; how it was run: as §1
NCI-H522 = assay: Growth inhibition of human NCI-H522 cells at 10^-5 M incubated for 48 hrs by sulforhodamine B assay; how it was run: as §1
HOP-62 = assay: Growth inhibition of human HOP62 cells at 10^-5 M incubated for 48 hrs by sulforhodamine B assay; how it was run: as §1
OVCAR-8 = assay: Growth inhibition of human OVCAR8 cells at 10^-5 M incubated for 48 hrs by sulforhodamine B assay; how it was run: as §1
UACC-62 = assay: Growth inhibition of human UACC62 cells at 10^-5 M incubated for 48 hrs by sulforhodamine B assay; how it was run: as §2
HCC 2998 = assay: Growth inhibition of human HCC2998 cells at 10^-5 M incubated for 48 hrs by sulforhodamine B assay; how it was run: as §1
OVCAR-4 = assay: Growth inhibition of human OVCAR4 cells at 10^-5 M incubated for 48 hrs by sulforhodamine B assay; how it was run: as §1
SK-MEL-28 = assay: Growth inhibition of human SK-MEL-28 cells at 10^-5 M incubated for 48 hrs by sulforhodamine B assay; how it was run: as §1
OVCAR-3 = assay: Growth inhibition of human OVCAR3 cells at 10^-5 M incubated for 48 hrs by sulforhodamine B assay; how it was run: as §1
M14 = assay: Growth inhibition of human M14 cells at 10^-5 M incubated for 48 hrs by sulforhodamine B assay; how it was run: as §1
A549 = assay: Growth inhibition of human A549/ATCC cells at 10^-5 M incubated for 48 hrs by sulforhodamine B assay; how it was run: as §1
ACHN = assay: Growth inhibition of human ACHN cells at 10^-5 M incubated for 48 hrs by sulforhodamine B assay; how it was run: as §1
786-0 = assay: Growth inhibition of human 786-0 cells at 10^-5 M incubated for 48 hrs by sulforhodamine B assay; how it was run: as §1
HOP-92 = assay: Growth inhibition of human HOP92 cells at 10^-5 M incubated for 48 hrs by sulforhodamine B assay; how it was run: as §1
K562 = assay: Growth inhibition of human K562 cells at 10^-5 M incubated for 48 hrs by sulforhodamine B assay; how it was run: as §1
COLO 205 = assay: Growth inhibition of human COLO205 cells at 10^-5 M incubated for 48 hrs by sulforhodamine B assay; how it was run: as §1
SW-620 = assay: Growth inhibition of human SW620 cells at 10^-5 M incubated for 48 hrs by sulforhodamine B assay; how it was run: as §2
CCRF-CEM = assay: Growth inhibition of human CCRF-CEM cells at 10^-5 M incubated for 48 hrs by sulforhodamine B assay; how it was run: as §1
BT-549 = assay: Growth inhibition of human BT549 cells at 10^-5 M incubated for 48 hrs by sulforhodamine B assay; how it was run: as §1
NCI/ADR-RES = assay: Growth inhibition of human NCI/ADR-RES cells at 10^-5 M incubated for 48 hrs by sulforhodamine B assay; how it was run: as §1
SF-295 = assay: Growth inhibition of human SF295 cells at 10^-5 M incubated for 48 hrs by sulforhodamine B assay; how it was run: as §1
OVCAR-5 = assay: Growth inhibition of human OVCAR5 cells at 10^-5 M incubated for 48 hrs by sulforhodamine B assay; how it was run: as §1
EKVX = assay: Growth inhibition of human EKVX cells at 10^-5 M incubated for 48 hrs by sulforhodamine B assay; how it was run: as §1
RPMI-8226 = assay: Growth inhibition of human RPMI8226 cells at 10^-5 M incubated for 48 hrs by sulforhodamine B assay; how it was run: as §1
SNB-19 = assay: Growth inhibition of human SNB19 cells at 10^-5 M incubated for 48 hrs by sulforhodamine B assay; how it was run: as §1
HCT-116 = assay: Growth inhibition of human HCT116 cells at 10^-5 M incubated for 48 hrs by sulforhodamine B assay; how it was run: as §1
UACC-257 = assay: Growth inhibition of human UACC257 cells at 10^-5 M incubated for 48 hrs by sulforhodamine B assay; how it was run: as §2
NCI-H322M = assay: Growth inhibition of human NCI-H322M cells at 10^-5 M incubated for 48 hrs by sulforhodamine B assay; how it was run: as §1
SK-MEL-2 = assay: Growth inhibition of human SK-MEL-2 cells at 10^-5 M incubated for 48 hrs by sulforhodamine B assay; how it was run: as §1
SN12C = assay: Growth inhibition of human SN12C cells at 10^-5 M incubated for 48 hrs by sulforhodamine B assay; how it was run: as §1
RXF 393 = assay: Growth inhibition of human RXF393 cells at 10^-5 M incubated for 48 hrs by sulforhodamine B assay; how it was run: as §1
IGROV-1 = assay: Growth inhibition of human IGROV1 cells at 10^-5 M incubated for 48 hrs by sulforhodamine B assay; how it was run: as §1
DU-145 = assay: Growth inhibition of human DU145 cells at 10^-5 M incubated for 48 hrs by sulforhodamine B assay; how it was run: as §1
KM12 = assay: Growth inhibition of human KM12 cells at 10^-5 M incubated for 48 hrs by sulforhodamine B assay; how it was run: as §1
PC-3 = assay: Growth inhibition of human PC3 cells at 10^-5 M incubated for 48 hrs by sulforhodamine B assay; how it was run: as §1
TK-10 = assay: Growth inhibition of human TK10 cells at 10^-5 M incubated for 48 hrs by sulforhodamine B assay; how it was run: as §2
SK-OV-3 = assay: Growth inhibition of human SKOV3 cells at 10^-5 M incubated for 48 hrs by sulforhodamine B assay; how it was run: as §1
LOX IMVI = assay: Growth inhibition of human LOXIMVI cells at 10^-5 M incubated for 48 hrs by sulforhodamine B assay; how it was run: as §1
NCI-H23 = assay: Growth inhibition of human NCI-H23 cells at 10^-5 M incubated for 48 hrs by sulforhodamine B assay; how it was run: as §1

Measured: growth inhibition (GI)

CC[C@H](C)C(=O)O[C@@H]1[C@@H]2[C@@H](OC(=O)C(C)C)[C@@]34O[C@]2(O)[C@@](C)([C@@H](CC(=O)OC)C1(C)C)[C@H]3CC[C@]1(C)C4=CC(=O)O[C@H]1c1ccoc1
inactive: all assays above
